Experiment [1] deals with Mus musculus. The experiment in a line: Antinociceptive activity against radiant heat-induced nociception in po dosed CD1 mouse assessed as increase in tail withdrawal latency measured after 15 to 120 mins postdose by tail flick test in presence of 2 mg/kg, ip nicotinic receptor antagonist mecamylamine hydrochloride administered 30 mins before compound infusion. The class given is functional. The gist of the method:
(§1)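 Antagonist given ip 30 min before oral dosing (naloxone 1, mecamylamine 2, yohimbine 2, CGP 35348 50 mg/kg). Tail flick with radiant heat at the tail tip, cut-off 15 s; latencies at 15–120 min converted to %MPE. Peak-time quantal response (≥50% MPE); ED50 from at least four groups of six male CD-1 mice.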

Experiment [2] has as its target T1, Alpha-1B adrenergic receptor (Rattus norvegicus, UniProt P15823).
T1 sequence (P15823 whole entry): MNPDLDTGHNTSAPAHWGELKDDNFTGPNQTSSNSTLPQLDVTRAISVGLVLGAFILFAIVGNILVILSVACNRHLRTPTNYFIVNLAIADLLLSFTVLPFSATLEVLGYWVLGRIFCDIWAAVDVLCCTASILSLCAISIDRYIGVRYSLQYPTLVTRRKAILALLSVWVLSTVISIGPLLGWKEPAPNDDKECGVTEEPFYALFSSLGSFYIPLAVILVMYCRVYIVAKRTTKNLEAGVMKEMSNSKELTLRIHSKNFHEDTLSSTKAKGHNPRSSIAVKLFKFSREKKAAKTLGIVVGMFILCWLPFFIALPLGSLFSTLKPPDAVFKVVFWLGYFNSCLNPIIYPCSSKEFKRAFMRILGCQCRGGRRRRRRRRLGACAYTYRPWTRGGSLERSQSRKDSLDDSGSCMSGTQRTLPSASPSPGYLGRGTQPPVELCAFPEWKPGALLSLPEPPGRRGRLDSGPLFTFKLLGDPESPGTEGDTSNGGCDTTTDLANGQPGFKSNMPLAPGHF
The experiment in a line: Displacement of [3H]prazosin from adrenergic Alpha-1B receptor in Wistar rat liver membrane after 60 mins. Type of experiment: cell membranes.

Experiment [3] deals with Mus musculus. Description: Antinociceptive activity against thermal nociception in po dosed CD1 mouse assessed as latency period to elicit jumping or hind paw licking at 1 mg/kg, po measured after 15 to 90 mins postdose by hot plate method in presence of 0.1 to 1 mg/kg, ip alpha-1-adrenergic receptor antagonist prazosin administered 15 mins before compound infusion. The class given is functional. The gist of the method:
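Male CD-1 mice given prazosin ip (0.1 or 1 mg/kg) 15 min before oral dosing at 1 mg/kg. Tail flick: radiant heat 3–4 cm from the tail tip, cut-off 15 s. Hot plate: 48.5 °C, cut-off 60 s. Baseline is the mean of three readings 15 min apart. Latency followed over time and expressed as %MPE.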
For orientation: Thermal pain tests record how soon the animal reacts.

Experiment [4] deals with Mus musculus. The experiment in a line: Ratio of compound ED50 to morphine ED50 for antinociceptive activity against radiant heat-induced nociception in icv dosed CD1 mouse. The class given is functional. The gist of the method:
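Male CD-1 mice (25–30 g) given the compound or morphine hydrochloride into the right lateral ventricle. Tail flick used radiant heat focused 3–4 cm from the tail tip, with a 15 s cutoff, and latency was read at 15–120 min. %MPE was made quantal at peak time. ED50 came from at least four groups of six mice, and both ED50s were obtained the same way.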

The test system of experiment [5] is Mus musculus. Description: Antinociceptive activity against radiant heat-induced nociception in po dosed CD1 mouse assessed as increase in tail withdrawal latency measured after 15 to 120 mins postdose by tail flick test. The class given is functional. The gist of the method:
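Male CD-1 mice, 25–30 g; oral dosing. Radiant heat focused 3–4 cm from tail tip of hand-restrained mice; tail withdrawal latency recorded, cutoff 15 s at 15 V. Baseline = mean of three readings 15 min apart; latency at 15–120 min.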

In experiment [6] the target is T2, Alpha-2C adrenergic receptor (Homo sapiens) (UniProt P18825).
T2 sequence (whole entry): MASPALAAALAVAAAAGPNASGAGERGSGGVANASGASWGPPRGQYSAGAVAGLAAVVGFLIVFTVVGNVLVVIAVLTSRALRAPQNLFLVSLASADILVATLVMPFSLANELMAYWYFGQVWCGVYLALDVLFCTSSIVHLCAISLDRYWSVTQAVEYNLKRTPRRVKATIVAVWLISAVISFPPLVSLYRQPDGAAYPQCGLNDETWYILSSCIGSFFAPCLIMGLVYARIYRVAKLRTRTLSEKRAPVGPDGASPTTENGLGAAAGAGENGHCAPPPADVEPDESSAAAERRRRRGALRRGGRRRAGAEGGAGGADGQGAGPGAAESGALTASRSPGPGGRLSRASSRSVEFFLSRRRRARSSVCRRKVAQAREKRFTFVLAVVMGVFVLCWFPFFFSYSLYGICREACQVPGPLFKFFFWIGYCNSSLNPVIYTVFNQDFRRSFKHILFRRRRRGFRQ
The experiment in a line: Inhibition of radioligand binding to human adrenergic Alpha-2C receptor at 10 uM after 60 mins.

In experiment [7] the test system is Mus musculus. The experiment in a line: Ratio of morphine ED50 to compound ED50 for antinociceptive activity against thermal nociception in po dosed CD1 mouse. The class given is functional. The gist of the method:
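Compound and morphine were dosed po in male CD-1 mice. Hot plate was held at 48.5 ± 0.1 °C, scored as paw lick, jerk or jump, with a 60 s cutoff, read at 15–90 min. Tail flick used radiant heat with a 15 s cutoff. Baseline was the mean of three readings. Peak-time %MPE was made quantal, and ED50 came from at least four groups of six mice.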

The test system of experiment [8] is Mus musculus. Description: Antinociceptive activity against radiant heat-induced nociception in po dosed CD1 mouse assessed as increase in tail withdrawal latency measured after 15 to 120 mins postdose by tail flick test in presence of 2 mg/kg, ip alpha-2-adrenergic receptor antagonist yohimbine hydrochloride administered 30 mins before compound infusion. The class given is functional. The gist of the method: as §1

Experiment [9] concerns the target T3, Alpha-1B adrenergic receptor (Rattus norvegicus) (UniProt P15823).
T3 sequence (whole entry): T1 sequence (P15823 whole entry)
Conditions: Wistar, Liver, Membrane, 10 uM.

The subject of experiment [10] is Mus musculus. The experiment in a line: Antinociceptive activity against radiant heat-induced nociception in CD1 mouse assessed as tail withdrawal latency at 1 mg/kg, po measured after 15 to 120 mins postdose by tail flick test. Type of experiment: functional. The gist of the method: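 Male CD-1 mice (25–30 g), dosed orally at 1 mg/kg. Tail flick: radiant heat focused 3–4 cm from the tail tip, cut-off 15 s at 15 V. Hot plate: 48.5 ± 0.1 °C, licking, paw jerk or jump, cut-off 60 s. Baseline is the mean of three readings 15 min apart. Latency followed to 120 min (tail) or 90 min (plate); data as %MPE.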

Experiment [11] deals with Mus musculus. Description: Antinociceptive activity against thermal nociception in po dosed CD1 mouse assessed as increase in latency period to elicit jumping or hind paw licking measured after 15 to 90 mins postdose by hot plate method in presence of 2 mg/kg, ip nicotinic receptor antagonist mecamylamine hydrochloride administered 30 mins before compound infusion. Type of experiment: functional. The gist of the method: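 Antagonist given ip 30 min before oral dosing (naloxone 1, mecamylamine 2, yohimbine 2, CGP 35348 50 mg/kg). Hot plate at 48.5 ± 0.1 °C inside a cylinder, cut-off 60 s; latencies at 15–90 min as %MPE. Peak-time quantal response (≥50% MPE); ED50 from at least four groups of six male CD-1 mice.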

As for `C=Cc1c(C)nn(CCCN2CCN(c3ccc(C)cc3)CC2)c(=O)c1N`, the ED50 – broadly, the dose at which the effect has come halfway, by size or by number of responders – in the experiment with Mus musculus [1] is 2.3 mg/kg; in the experiment with Mus musculus [5] it was 0.8 mg/kg; in the experiment with Mus musculus [8] it was 6.1 mg/kg; in the experiment on Mus musculus [11], 0.7 mg/kg. For the same compound, the IC50 (usually the concentration that inhibits the measured activity by half) in experiment [2] stood at 0.102 µM. In addition, the figures for the Activity with Mus musculus [3] and with Mus musculus [10] were 120 min and 30 min, respectively. The “Ratio ED50” value is listed as 3 in the experiment on Mus musculus [4] and 4 in the experiment on Mus musculus [7]. The Emax (as a rule, the maximal effect, on the per cent scale that the assay sets) was 71% in experiment [6] and 99% in [9].

The values are drawn from ChEMBL document CHEMBL1154181 (J Med Chem, 2009).
